The list is not random: actives were taken first. Their share in the collection is about 2.4%.
b-catenin transl: modulators of beta-catenin nuclear translocation; HeLa beta-catenin nuclear translocation, immunofluorescence imaging; nuclear translocation activity, % at 5 µM; hit rate 0.3% among 190,000;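 active = nuclear translocation activity above 50% at 5 µM, with a well cell count of 50 or more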;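 note: per-cell ratio of nuclear to cytoplasmic median beta-catenin stain intensity; plate controls were DMSO negative control for no effect and GSK-3 inhibitor IX positive control for full effect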
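assay system = human HeLa cells, endogenous beta-catenin | times = compound treatment 24 h, 37°C, 5% CO2 | detection = Anti-beta-catenin immunofluorescence on PFA-fixed, Triton-permeabilized cells, DAPI nuclei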
STAT3 act: activators of IL-6 induced STAT3 signaling | U3A cells, IL-6 STAT3-luciferase reporter, luminescence; 100% = signal with IL-6 EC80 alone | activation (% of control), % at 5.6 µM | hit rate 0.91% among 190,000;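 active = activation above the screen-wide mean of compound activation plus 3 SD, cut at about 130% in these data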;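 note: 0% = background luminescence of wells with medium and substrate only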
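Material: STAT1-lacking human U3A cells, STAT3 luciferase reporter | Benchmarks: IL-6-only wells as 100% reference | Probe or stimulus: IL-6 (33 ng/mL) | Timing: Compound 1 h, then IL-6 6 h at 37 °C | Detection: Luminescence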
STAT1 blocker: reduces IFN-gamma driven STAT1 reporter signal; NIH 3T3 STAT1-luciferase reporter, luminescence; inhibition, % at 5.5 µM; hit rate 0.35% among 200,000; AID 920;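 active = inhibition above a set limit, the mean inhibition across all tested compounds plus 3 SD, cut at about 34% in these data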;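 note: 0% = IFN-gamma with DMSO and 100% = IFN-gamma with 300 µM nifuroxazide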
STAT3 inh: STAT3 signaling inhibition. inhibition, % at 5.5 µM. hit rate 0.89% among 190,000. U3A cells, IL-6 STAT3-luciferase reporter, luminescence; host cell line lacks STAT1. AID 862;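 active = inhibition above the mean inhibition across all screened compounds plus 3 SD, cut at about 44% in these data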;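 note: 0% = DMSO only wells and 100% = 100 µM nifuroxazide control wells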
MT stabilizer: stabilizes microtubules in HeLa cells | % tubulin-high responders, % at 10 µM | HeLa tubulin immunostaining HCS, 24 h; share of cells brighter than vehicle mean+2SD | AID 2205 | hit rate 0.83% among 200,000;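 active = plate Z-score above 3 for both tubulin-high and condensed-nucleus cell shares, with cell loss under 80%, at 10 µM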;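 note: anti alpha tubulin signal scored within the nucleus-defined area of each cell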
Numbers without * were called inactive; x = no result shown.

SMILES | b-catenin transl | STAT3 act | STAT1 blocker | STAT3 inh | MT stabilizer
COC(=O)c1cn(CC(=O)N2C(C)CCCC2C)c2ccccc12 (stereo unspecified) | x | 104 | -8 | -1 | 3
CCOc1ncccc1C(=O)OCc1ccc(Cl)cc1 | 0 | 96 | 1 | 9 | 3
O=C(O)CC1(CC(=O)NCc2csc(-c3cccs3)n2)CCCCC1 | 0 | x | x | x | x
CCN(CC)CCN(Cc1cc2ccc(C)cc2[nH]c1=O)C(=O)Nc1ccc(Cl)cc1 | 0 | 107 | -3 | -7 | 4
COc1ccccc1-c1cc(C(=O)Nc2cc(C)nn2-c2ccccc2)no1 | 9 | 85 | 11 | 22 | 47*
CCCc1nc2sc3c(=O)n(N)cnc3c2c2c1CCCC2 | 2 | 99 | 1 | -1 | 4
N#C[C@H]1[C@H](c2ccccc2)[C@](C#N)(C(=O)c2ccccc2)[C@@H]2C=Cc3ccccc3N21 | 78* | 133* | 17 | -31 | 25*
COc1cccc(Nc2ncc(C#N)c(N)n2)c1 | -1 | x | x | x | x
COc1ccc(Nc2nc(-c3sc(NC(C)=O)nc3C)cs2)cc1 | x | 79 | 3 | 30 | 23*
Cn1c(SCC(=O)Nc2ccccc2)nc2c([nH]c3ccccc32)c1=O | -1 | 105 | 11 | 4 | 2
Cc1ccc(Cn2ccc(O)c(Cc3ccccc3)c2=O)cc1 | -1 | 98 | -1 | 7 | 3
Cn1/c(=N/N=C/c2ccc([N+](=O)[O-])cc2)sc2ccccc21 | x | 144* | -35 | -54 | 7
CC1=C(C(=O)OCC2CCCO2)C(c2coc3ccc(Cl)cc3c2=O)C2=C(CCCC2=O)N1 (stereo unspecified) | -1 | 134* | 8 | -27 | 2
CCOc1ncccc1C(=O)OCc1ccc(C(=O)OC)cc1 | 68* | 137* | -33 | -35 | 18*
CCOC(=O)Nc1nc(-c2ccccc2)c(C(=O)c2ccc(Cl)cc2)s1 | 182* | 103 | -8 | -4 | 9
CSc1ccc(/C=C/C(=O)NC(=O)c2ccccc2O)cc1 | 0 | 79 | 3 | 26 | 1
N#CC1=C(N)Oc2ccc3ccccc3c2C1c1cccnc1 (stereo unspecified) | -2 | 111 | 11 | -2 | 16*
COc1ccc2nc(SCC(=O)NCC(F)(F)F)[nH]c2c1 | -3 | 97 | -9 | 5 | 1
Cc1sc(NC(=S)NC(=O)CCc2ccccc2)c(C(N)=O)c1C | 36 | 156* | -15 | -62 | 8
O=C1CCCCC1Sc1nnc(-c2ccc3c(c2)OCO3)o1 (stereo unspecified) | 0 | 13 | 87* | 105* | 4
CN(C)CCN(C(=O)/C=C/c1cccs1)c1nc2c(F)cc(F)cc2s1 | x | 100 | -4 | 2 | 21*
CC(=O)NS(=O)(=O)c1ccc(NC(=O)CSc2ccc(C)cc2)cc1 | 0 | 108 | -6 | -3 | 4
Cc1[nH]c(=S)[nH]c(=O)c1Cc1ccc(OCC(C)C)cc1 | 11 | 102 | 3 | 4 | 15*
COc1cc(CC(=O)NCc2ccc3c(c2)OCO3)cc(OC)c1OC | x | 98 | 0 | 7 | 1
CCOC(=O)c1cc2ccc3ccccc3c2s1 | 0 | 203* | -54 | -118 | 4
SMILES | b-catenin transl | STAT3 act | STAT1 blocker | STAT3 inh | MT stabilizer
COCCn1c(C)cc(C2=NNC(=NC3CC3)SC2)c1C | -1 | 10 | 97* | 103* | 2
CC1(C(=O)O)CCC(C(=O)N2CCCCC2)C1(C)C (stereo unspecified) | 1 | 102 | -1 | -1 | 2
Cc1cc(CCCCCCCCc2cc(C)cc(=O)o2)oc(=O)c1 | 2 | 100 | -8 | -5 | 4
C/C(=N\Nc1ccc(F)cc1F)c1ccc(N2CCOCC2)cc1 | 1 | 133* | -15 | -30 | 3
S=C1NCN(C2CCCCC2)CN1CCc1ccccc1 | -1 | x | x | x | x
COCCn1c(/C=C/c2ccccc2)nc2ccccc21 | -2 | 88 | -54 | 18 | 2
CCOc1ccc(NC(=O)c2ccco2)c([N+](=O)[O-])c1 | 7 | 99 | -72 | 2 | 12*

Bioassay records as filed in PubChem BioAssay.
